{"source": "ChEMBL document CHEMBL5696442", "about": "“Discovery of type II inhibitors of TGFβ-activated kinase 1 (TAK1) and mitogen-activated protein kinase kinase kinase kinase 2 (MAP4K2)” (J Med Chem, 2015)", "key": {"[1]": {"biological_target": "Tyrosine-protein kinase CSK (Homo sapiens, UniProt P41240)", "assay": "Inhibition of CSK ACT labeling site harbouring VSDFGLTKEASSTQDTGKLPVKWTAPEALR in human Huh-7 cell lysate at 1 uM by KiNativ Profiling analysis relative to control", "assay_type": "subcellular"}, "[2]": {"biological_target": "Mitogen-activated protein kinase kinase kinase kinase 4 (Homo sapiens, UniProt O95819)", "sequence (O95819 2-1239 limits assumed)": "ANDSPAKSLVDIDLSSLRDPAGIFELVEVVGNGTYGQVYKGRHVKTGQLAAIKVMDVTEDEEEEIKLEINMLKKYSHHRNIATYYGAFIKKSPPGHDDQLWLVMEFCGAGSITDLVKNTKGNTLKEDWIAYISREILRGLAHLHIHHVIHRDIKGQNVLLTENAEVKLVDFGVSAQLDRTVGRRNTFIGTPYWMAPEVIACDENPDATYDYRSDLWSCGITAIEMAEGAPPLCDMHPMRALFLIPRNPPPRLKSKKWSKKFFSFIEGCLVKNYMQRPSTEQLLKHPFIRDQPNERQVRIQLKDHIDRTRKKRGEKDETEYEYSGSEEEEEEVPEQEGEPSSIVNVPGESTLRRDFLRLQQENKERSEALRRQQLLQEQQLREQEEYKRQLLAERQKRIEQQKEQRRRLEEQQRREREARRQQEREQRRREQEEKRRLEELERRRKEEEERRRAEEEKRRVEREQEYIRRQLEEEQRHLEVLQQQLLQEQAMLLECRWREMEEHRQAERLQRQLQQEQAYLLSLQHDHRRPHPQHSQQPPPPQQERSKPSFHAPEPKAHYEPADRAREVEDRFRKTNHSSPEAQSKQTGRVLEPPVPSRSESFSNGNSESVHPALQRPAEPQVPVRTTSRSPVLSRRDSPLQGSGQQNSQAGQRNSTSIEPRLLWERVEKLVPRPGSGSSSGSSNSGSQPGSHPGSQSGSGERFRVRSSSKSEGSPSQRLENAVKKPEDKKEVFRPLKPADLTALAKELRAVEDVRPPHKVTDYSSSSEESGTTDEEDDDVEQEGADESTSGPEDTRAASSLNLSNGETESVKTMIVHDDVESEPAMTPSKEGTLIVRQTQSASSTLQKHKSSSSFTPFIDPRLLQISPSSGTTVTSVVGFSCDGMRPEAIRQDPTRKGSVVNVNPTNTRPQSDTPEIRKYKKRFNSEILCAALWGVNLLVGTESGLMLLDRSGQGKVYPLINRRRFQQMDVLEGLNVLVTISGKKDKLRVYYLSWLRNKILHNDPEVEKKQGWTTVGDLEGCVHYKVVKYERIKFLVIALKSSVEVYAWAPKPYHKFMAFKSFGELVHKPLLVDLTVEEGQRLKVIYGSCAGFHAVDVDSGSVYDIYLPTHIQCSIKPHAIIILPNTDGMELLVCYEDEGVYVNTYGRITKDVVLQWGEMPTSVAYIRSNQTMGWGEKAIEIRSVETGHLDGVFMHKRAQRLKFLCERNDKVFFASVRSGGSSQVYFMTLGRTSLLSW", "assay": "Inhibition of ZC1/HGK Lys1 labeling site in human A-375 cells at 0.05 uM by KiNativ Profiling analysis relative to control", "assay_type": "cell-based"}, "[3]": {"biological_target": "T1, Serine/threonine-protein kinase Nek8 (Homo sapiens) (UniProt Q86SG6)", "T1 sequence (whole entry)": "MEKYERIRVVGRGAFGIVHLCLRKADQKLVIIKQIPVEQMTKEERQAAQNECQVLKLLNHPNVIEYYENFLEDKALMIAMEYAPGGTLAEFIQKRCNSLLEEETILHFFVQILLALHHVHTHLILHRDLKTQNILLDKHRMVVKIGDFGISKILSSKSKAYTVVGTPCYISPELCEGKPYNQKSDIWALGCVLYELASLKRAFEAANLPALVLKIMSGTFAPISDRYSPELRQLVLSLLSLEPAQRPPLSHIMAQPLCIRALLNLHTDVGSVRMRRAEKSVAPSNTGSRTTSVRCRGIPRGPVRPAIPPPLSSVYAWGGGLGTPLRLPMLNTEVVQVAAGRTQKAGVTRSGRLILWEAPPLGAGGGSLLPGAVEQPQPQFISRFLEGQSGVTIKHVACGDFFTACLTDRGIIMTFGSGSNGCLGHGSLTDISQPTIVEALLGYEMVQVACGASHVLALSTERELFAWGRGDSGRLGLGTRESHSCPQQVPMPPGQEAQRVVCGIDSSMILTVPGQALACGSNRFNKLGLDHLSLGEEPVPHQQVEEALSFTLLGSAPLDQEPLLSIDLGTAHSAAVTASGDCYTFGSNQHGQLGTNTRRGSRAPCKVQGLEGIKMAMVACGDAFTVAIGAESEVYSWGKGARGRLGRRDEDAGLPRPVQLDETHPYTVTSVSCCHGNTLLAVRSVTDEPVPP", "assay": "Inhibition of NEK8 Lys2 labeling site in human A-375 cells at 0.5 uM by KiNativ Profiling analysis relative to control", "assay_type": "cell-based"}, "[4]": {"biological_target": "eIF-2-alpha kinase GCN2 (Homo sapiens) (UniProt Q9P2K8)", "sequence (Q9P2K8 whole entry, the tested form may be a part)": "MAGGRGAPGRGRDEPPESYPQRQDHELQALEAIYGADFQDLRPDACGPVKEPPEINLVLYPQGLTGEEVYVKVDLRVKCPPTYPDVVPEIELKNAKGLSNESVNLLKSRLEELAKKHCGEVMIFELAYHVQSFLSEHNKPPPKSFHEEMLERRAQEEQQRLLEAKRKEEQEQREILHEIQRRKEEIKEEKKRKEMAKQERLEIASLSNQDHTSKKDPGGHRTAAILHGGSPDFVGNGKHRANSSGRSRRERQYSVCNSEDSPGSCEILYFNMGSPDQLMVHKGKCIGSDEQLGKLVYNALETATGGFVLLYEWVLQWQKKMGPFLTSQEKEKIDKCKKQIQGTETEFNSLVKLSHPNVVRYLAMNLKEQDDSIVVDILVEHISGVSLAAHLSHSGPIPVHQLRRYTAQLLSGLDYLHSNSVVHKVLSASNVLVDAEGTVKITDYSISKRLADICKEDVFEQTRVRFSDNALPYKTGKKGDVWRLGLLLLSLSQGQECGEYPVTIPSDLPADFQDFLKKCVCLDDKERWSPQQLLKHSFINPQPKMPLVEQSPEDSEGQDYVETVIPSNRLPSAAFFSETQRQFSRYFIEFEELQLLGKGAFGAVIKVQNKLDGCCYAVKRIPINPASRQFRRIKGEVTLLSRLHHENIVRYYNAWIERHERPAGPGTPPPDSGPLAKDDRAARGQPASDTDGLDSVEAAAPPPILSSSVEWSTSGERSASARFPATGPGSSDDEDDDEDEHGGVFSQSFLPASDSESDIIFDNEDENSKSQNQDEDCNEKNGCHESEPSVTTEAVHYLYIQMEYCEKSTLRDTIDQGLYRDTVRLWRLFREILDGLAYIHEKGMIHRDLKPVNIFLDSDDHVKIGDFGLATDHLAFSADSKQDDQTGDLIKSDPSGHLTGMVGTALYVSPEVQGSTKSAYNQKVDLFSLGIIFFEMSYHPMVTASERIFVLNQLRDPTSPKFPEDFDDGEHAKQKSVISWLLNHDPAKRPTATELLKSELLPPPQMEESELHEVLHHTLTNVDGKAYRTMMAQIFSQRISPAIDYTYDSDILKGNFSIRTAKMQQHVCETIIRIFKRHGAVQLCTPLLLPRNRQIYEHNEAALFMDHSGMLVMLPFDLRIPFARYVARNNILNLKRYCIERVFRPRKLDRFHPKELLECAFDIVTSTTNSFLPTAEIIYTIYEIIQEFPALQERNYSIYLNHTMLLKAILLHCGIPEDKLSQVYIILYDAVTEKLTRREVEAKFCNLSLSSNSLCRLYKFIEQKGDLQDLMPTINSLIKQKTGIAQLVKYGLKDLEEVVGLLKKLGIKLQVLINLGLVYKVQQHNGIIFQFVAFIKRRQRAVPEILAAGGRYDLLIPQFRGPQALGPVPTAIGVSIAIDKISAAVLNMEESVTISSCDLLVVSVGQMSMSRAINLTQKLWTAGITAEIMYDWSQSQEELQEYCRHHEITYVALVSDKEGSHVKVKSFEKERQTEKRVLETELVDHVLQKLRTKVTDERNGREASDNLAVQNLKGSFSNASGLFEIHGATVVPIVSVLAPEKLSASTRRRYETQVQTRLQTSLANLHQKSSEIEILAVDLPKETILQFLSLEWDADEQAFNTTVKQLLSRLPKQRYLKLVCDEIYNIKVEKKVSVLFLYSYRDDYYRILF", "assay": "Inhibition of GCN2 domain2 Lys1 labeling site in human A-375 cells at 5 uM by KiNativ Profiling analysis relative to control", "assay_type": "cell-based"}, "[5]": {"biological_target": "Cyclin-dependent kinase 8 (Homo sapiens) (UniProt P49336)", "sequence (P49336 whole entry)": "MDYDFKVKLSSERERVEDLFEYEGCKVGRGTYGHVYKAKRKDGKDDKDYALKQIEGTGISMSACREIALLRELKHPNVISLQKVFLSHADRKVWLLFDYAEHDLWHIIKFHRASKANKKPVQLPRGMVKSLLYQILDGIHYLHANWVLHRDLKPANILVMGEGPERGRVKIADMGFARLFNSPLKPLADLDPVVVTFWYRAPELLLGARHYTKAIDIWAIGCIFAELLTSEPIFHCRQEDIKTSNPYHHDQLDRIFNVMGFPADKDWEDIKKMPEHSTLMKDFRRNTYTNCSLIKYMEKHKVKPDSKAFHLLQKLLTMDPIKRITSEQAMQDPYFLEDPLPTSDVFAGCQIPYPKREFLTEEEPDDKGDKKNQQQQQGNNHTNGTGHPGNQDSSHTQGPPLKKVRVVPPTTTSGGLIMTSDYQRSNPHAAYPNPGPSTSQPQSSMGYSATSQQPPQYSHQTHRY", "assay": "Inhibition of CDK8 Lys2 labeling site in human A-375 cells at 5 uM by KiNativ Profiling analysis relative to control", "assay_type": "cell-based", "outline": "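Live A375 melanoma cells were treated with compound at 5 or 0.5 μM. The cells were then lysed, and the lysates were labeled with a lysine-reactive ATP or ADP-biotin acyl probe (KiNativ). Inhibition is the compound's protection of each kinase labeling-site peptide from probe labeling, relative to untreated control.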"}, "[6]": {"biological_target": "Cyclin-dependent kinase 2 (Homo sapiens) (UniProt P24941)", "assay": "Inhibition of CDK2 Lys2 labeling site in human A-375 cells at 0.05 uM by KiNativ Profiling analysis relative to control", "assay_type": "cell-based"}, "[7]": {"biological_target": "Serine/threonine-protein kinase WNK1 (Homo sapiens) (UniProt Q9H4A3)", "assay": "Inhibition of Wnk1 ATP Loop labeling site in human A-375 cells at 5 uM by KiNativ Profiling analysis relative to control", "assay_type": "cell-based"}, "[8]": {"biological_target": "Tyrosine-protein kinase ABL1 (Homo sapiens, UniProt P00519)", "assay": "Inhibition of ABL ACT labeling site in human A-375 cells at 5 uM by KiNativ Profiling analysis relative to control", "assay_type": "cell-based", "outline": "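Intact A375 melanoma cells were treated with compound at 5 or 0.5 μM, then lysed. Lysate kinases were labeled with a lysine-reactive ATP or ADP-biotin probe (KiNativ). Inhibition is read as protection of each kinase labeling site from probe labeling.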"}, "[9]": {"biological_target": "Cyclin-dependent kinase 18 (Homo sapiens) (UniProt Q07002)", "sequence (Q07002 whole entry)": "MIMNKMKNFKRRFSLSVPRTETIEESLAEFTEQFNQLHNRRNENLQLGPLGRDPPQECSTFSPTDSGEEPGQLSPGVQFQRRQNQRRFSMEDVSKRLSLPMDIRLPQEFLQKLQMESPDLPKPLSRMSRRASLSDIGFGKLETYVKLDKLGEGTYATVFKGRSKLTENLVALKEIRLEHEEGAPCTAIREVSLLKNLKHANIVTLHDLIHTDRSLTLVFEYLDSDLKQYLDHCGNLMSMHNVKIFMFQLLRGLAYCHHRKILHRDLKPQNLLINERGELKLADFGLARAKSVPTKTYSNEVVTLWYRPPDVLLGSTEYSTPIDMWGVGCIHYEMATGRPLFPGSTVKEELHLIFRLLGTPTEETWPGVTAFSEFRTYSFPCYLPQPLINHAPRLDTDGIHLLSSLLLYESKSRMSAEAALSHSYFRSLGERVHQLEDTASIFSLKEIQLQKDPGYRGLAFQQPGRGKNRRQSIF", "assay": "Inhibition of PCTAIRE3 Lys1 labeling site harbouringSKLTENLVALKEIR in human A-375 cells at 0.5 uM by KiNativ Profiling analysis relative to control", "assay_type": "cell-based", "outline": "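Live A375 melanoma cells were treated with compound at 5 or 0.5 μM, then lysed. Lysates were labeled with a lysine-reactive ATP or ADP-biotin probe. Read-out was the compound's protection of kinase labeling sites from probe labeling (KiNativ).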"}, "[10]": {"biological_target": "Serine/threonine-protein kinase Nek7 (Homo sapiens) (UniProt Q8TDX7)", "sequence (Q8TDX7 whole entry, looked up)": "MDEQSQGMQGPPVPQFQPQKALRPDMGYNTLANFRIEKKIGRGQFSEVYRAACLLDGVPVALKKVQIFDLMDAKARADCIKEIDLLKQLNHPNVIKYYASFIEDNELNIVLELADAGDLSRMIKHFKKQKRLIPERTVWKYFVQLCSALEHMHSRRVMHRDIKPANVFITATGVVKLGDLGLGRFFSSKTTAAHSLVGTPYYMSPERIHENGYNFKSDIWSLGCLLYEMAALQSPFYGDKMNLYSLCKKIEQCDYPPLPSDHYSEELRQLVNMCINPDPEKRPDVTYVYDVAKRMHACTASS", "assay": "Inhibition of NEK7 ACT labeling site in human A-375 cells at 0.05 uM by KiNativ Profiling analysis relative to control", "assay_type": "cell-based"}, "[11]": {"biological_target": "Mitogen-activated protein kinase kinase kinase 20 (Homo sapiens, UniProt Q9NYL2)", "assay": "Inhibition of ZAK (unknown origin) Lys1 labeling site by KiNativ Profiling analysis"}, "[12]": {"biological_target": "Tyrosine-protein kinase Fer (Homo sapiens, UniProt P16591)", "assay": "Inhibition of FER Lys1 labeling site in human A-375 cells at 0.5 uM by KiNativ Profiling analysis relative to control", "assay_type": "cell-based"}, "[13]": {"biological_target": "Epidermal growth factor receptor (Homo sapiens) (UniProt P00533)", "assay": "Inhibition of EGFR ACT labeling site harbouring LLGAEEKEYHAEGGKVPIK in human A-375 cells at 5 uM by KiNativ Profiling analysis relative to control", "assay_type": "cell-based", "outline": "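Live A375 melanoma cells were treated with compound at 0.5 or 5 μM, then lysed. Lysates were labeled with a lysine-reactive ATP or ADP-biotin probe. The read-out was protection of each kinase probe-labeling site from labeling, relative to control.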"}, "[14]": {"biological_target": "Serine/threonine-protein kinase 25 (Homo sapiens) (UniProt O00506)", "sequence (O00506 whole entry, looked up)": "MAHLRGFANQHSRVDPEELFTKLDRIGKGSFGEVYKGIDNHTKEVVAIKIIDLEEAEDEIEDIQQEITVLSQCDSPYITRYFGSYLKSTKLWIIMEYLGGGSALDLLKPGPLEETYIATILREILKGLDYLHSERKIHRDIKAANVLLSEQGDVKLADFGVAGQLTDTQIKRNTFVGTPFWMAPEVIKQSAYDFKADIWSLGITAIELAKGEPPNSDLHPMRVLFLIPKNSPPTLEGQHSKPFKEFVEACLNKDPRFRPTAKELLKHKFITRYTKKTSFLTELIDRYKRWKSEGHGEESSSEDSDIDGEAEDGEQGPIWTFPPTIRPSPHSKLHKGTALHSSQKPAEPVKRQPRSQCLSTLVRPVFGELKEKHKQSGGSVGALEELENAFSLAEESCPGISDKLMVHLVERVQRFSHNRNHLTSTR", "assay": "Inhibition of YSK1 ACT labeling site in human A-375 cells at 0.05 uM by KiNativ Profiling analysis relative to control", "assay_type": "cell-based"}, "[15]": {"biological_target": "RAC-beta serine/threonine-protein kinase (Homo sapiens) (UniProt P31751)", "sequence (P31751 whole entry)": "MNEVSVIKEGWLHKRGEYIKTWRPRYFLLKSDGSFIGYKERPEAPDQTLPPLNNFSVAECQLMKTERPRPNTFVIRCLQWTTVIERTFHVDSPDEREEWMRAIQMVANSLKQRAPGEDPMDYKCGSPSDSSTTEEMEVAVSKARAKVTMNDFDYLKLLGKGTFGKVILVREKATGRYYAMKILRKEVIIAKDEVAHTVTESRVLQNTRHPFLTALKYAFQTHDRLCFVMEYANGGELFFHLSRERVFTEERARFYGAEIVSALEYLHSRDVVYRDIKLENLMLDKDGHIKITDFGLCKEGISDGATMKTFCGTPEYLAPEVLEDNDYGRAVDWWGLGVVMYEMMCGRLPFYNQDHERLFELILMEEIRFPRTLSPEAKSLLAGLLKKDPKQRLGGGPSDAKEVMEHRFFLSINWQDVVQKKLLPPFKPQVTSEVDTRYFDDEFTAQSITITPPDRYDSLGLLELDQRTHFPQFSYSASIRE", "assay": "Inhibition of AKT2 ATP Loop labeling site in human A-375 cells at 0.5 uM by KiNativ Profiling analysis relative to control", "assay_type": "cell-based", "outline": "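Live A375 melanoma cells were treated with compound at 5 or 0.5 μM, then lysed. The lysates were labeled with a lysine-reactive ATP or ADP-biotin probe. Kinase protection from probe labeling was measured by KiNativ.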"}}}
{"smiles": "CNc1cc(Oc2cc(C(=O)Nc3cc(N4CCN(C)CC4)cc(C(F)(F)F)c3)ccc2C)ncn1", "values": [{"measurement": "inhibition", "setting": "[1]", "value": 26.9, "unit": "%"}]}
{"smiles": "CCN1CCN(Cc2ccc(NC(=O)c3ccc(C)c(Oc4ccnc5[nH]ccc45)c3)cc2C(F)(F)F)CC1", "values": [{"measurement": "inhibition", "setting": "[2]", "value": 42.1, "unit": "%"}, {"measurement": "inhibition", "setting": "[3]", "value": -9.5, "unit": "%"}, {"measurement": "inhibition", "setting": "[4]", "value": 37.6, "unit": "%"}, {"measurement": "inhibition", "setting": "[5]", "value": 18, "unit": "%"}, {"measurement": "inhibition", "setting": "[6]", "value": 16.2, "unit": "%"}, {"measurement": "inhibition", "setting": "[7]", "value": 13.1, "unit": "%"}, {"measurement": "inhibition", "setting": "[8]", "value": "> 98", "unit": "%"}, {"measurement": "inhibition", "setting": "[9]", "value": 31.7, "unit": "%"}, {"measurement": "inhibition", "setting": "[10]", "value": 14.2, "unit": "%"}, {"measurement": "IC50", "setting": "[11]", "value": 698, "unit": "nM"}, {"measurement": "inhibition", "setting": "[12]", "value": 87, "unit": "%"}, {"measurement": "inhibition", "setting": "[13]", "value": 0.7, "unit": "%"}, {"measurement": "inhibition", "setting": "[14]", "value": 22.4, "unit": "%"}, {"measurement": "inhibition", "setting": "[15]", "value": -1.8, "unit": "%"}]}
{"smiles": "CNc1cc(Oc2cc(C(=O)Nc3cc(-n4cnc(C)c4)cc(C(F)(F)F)c3)ccc2C)ncn1", "values": [{"measurement": "inhibition", "setting": "[1]", "value": -2.8, "unit": "%"}]}
{"smiles": "CCN1CCN(Cc2ccc(NC(=O)c3ccc(C)c(/C=C/c4cnc5[nH]ccc5c4OC)c3)cc2C(F)(F)F)CC1", "values": [{"measurement": "inhibition", "setting": "[2]", "value": 43.4, "unit": "%"}, {"measurement": "inhibition", "setting": "[3]", "value": -8.8, "unit": "%"}, {"measurement": "inhibition", "setting": "[4]", "value": 81.1, "unit": "%"}, {"measurement": "inhibition", "setting": "[5]", "value": 16.9, "unit": "%"}, {"measurement": "inhibition", "setting": "[6]", "value": 13.3, "unit": "%"}, {"measurement": "inhibition", "setting": "[7]", "value": 13.7, "unit": "%"}, {"measurement": "inhibition", "setting": "[8]", "value": "> 98", "unit": "%"}, {"measurement": "inhibition", "setting": "[9]", "value": 11.3, "unit": "%"}, {"measurement": "inhibition", "setting": "[10]", "value": 6.8, "unit": "%"}, {"measurement": "IC50", "setting": "[11]", "value": 469, "unit": "nM"}, {"measurement": "inhibition", "setting": "[12]", "value": 30, "unit": "%"}, {"measurement": "inhibition", "setting": "[13]", "value": -7.4, "unit": "%"}, {"measurement": "inhibition", "setting": "[14]", "value": 13.5, "unit": "%"}, {"measurement": "inhibition", "setting": "[15]", "value": 25.1, "unit": "%"}]}
